The species entered for one test is Bos taurus. Kind of test: Displacement of [3H]flumazenil from GABAA/Benzodiazepine receptor in bovine brain at 10 uM. The essentials:
(§1)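 Bovine brain membranes; displacement of specific [3H]flumazenil (Ro15-1788) binding. Percent inhibition measured at 10 μM; Ki determined only when inhibition at that concentration exceeded 80%. Ki given as mean ± SEM of five determinations.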
A general note: Displacement assays read how much labelled ligand stays bound in the presence of the test substance.

The nature of test [1]: Displacement of [3H]flumazenil from GABAA/Benzodiazepine receptor in bovine brain. The arrangement: species or system Bos taurus. The essentials: as §1

Each structure is given as a SMILES string.

Regarding `CC(Oc1ccc2c(c1)n1ncc(I)c1n[n+]2[O-])c1ccccc1` (racemic) [listing 1 of 2 here], the Activity in the test listed under Bos taurus was > 80%.
Take `COc1ccccc1COC(=O)c1ccc2c(c1)n1ncc(C)c1n[n+]2[O-]`: in test [1], the Ki – broadly, a dissociation constant, usually derived from enzyme kinetics or from competition with a known ligand – came out at 2.3 nM. Besides, the Activity in the test listed under Bos taurus is > 80%.
On the same counts, the results for `[O-][n+]1nc2ccnn2c2cc(OCc3ccccc3)ccc21` are 116 nM and > 80%.
For `CC(COc1ccc2c(c1)n1ncc(I)c1n[n+]2[O-])c1ccccc1` (racemic) the same measures were 160 nM and > 80%.
On the same counts, the results for `Ic1cnn2c1nnc1ccc(OCc3ccccc3)cc12` are 1 nM and > 80%.
On to `CCOc1cnn2c1n[n+]([O-])c1ccc(C(=O)OCc3ccccc3OC)cc12`, for which the affinity in test [1] corresponds to a Ki of 0.31 nM. Moreover, the Activity in the test filed under Bos taurus was > 80%.
Turning to `CC(Cc1ccccc1)Oc1ccc2c(c1)n1ncc(I)c1n[n+]2[O-]` (racemic), in test [1], the Ki amounted to 103 nM. For the same compound, in the test filed under Bos taurus, the Activity is > 80%.
In test [1], `[O-][n+]1nc2c(-c3ccsc3)cnn2c2cc(Oc3ccccc3)ccc21` displayed a Ki of 68 nM. Further, in the test filed under Bos taurus, the Activity is > 80%.
On the same counts, the results for `[O-][n+]1nc2c(I)cnn2c2cc(CCc3ccccc3)ccc21` are 464 nM and > 80%.
On the same counts, the results for `COc1ccccc1COc1ccc2c(c1)n1ncc(I)c1n[n+]2[O-]` are 0.42 nM and > 80%.
For `COc1ccccc1COC(=O)c1cnn2c1n[n+]([O-])c1ccc(Oc3ccccc3)cc12` the same measures were 1.75 nM and > 80%.
In the test listed under Bos taurus, `CCOC(=O)c1cnn2c1n[n+]([O-])c1ccc(-c3ccccc3)cc12` gave an Activity of 40%.
Still for that read-out and setting: the figure for `[O-][n+]1nc2c(Cl)cnn2c2cc(-c3ccccc3)ccc21` is 45%.
For `CC(Oc1ccc2c(c1)n1ncc(I)c1n[n+]2[O-])c1ccccc1` (racemic) [listing 2 of 2 here], the Ki in test [1] came out at 3.4 nM.
Regarding `[O-][n+]1nc2c(I)cnn2c2cc(/C=C/c3ccccc3)ccc21`, the affinity in test [1] corresponds to a Ki of 2000 nM. Also, the Activity in the test listed under Bos taurus is > 80%.
For `CCOC(=O)c1cnn2c1n[n+]([O-])c1ccc(Oc3ccccc3)cc12` the same measures were 12 nM and > 80%.
For `O=C(OCc1cccs1)c1cnn2c1n[n+]([O-])c1ccc(C(F)(F)F)cc12` the same measures were 10 nM and > 80%.
On the same counts, the results for `[O-][n+]1nc2c(Cl)cnn2c2cc(Oc3ccccc3)ccc21` are 43 nM and > 80%.
Compound `Cc1ccc2c(c1)n1ncc(C(=O)OCc3cccs3)c1n[n+]2[O-]` returned a Ki in test [1] of 1.41 nM. Further, the Activity in the test filed under Bos taurus is > 80%.
Compound `[O-][n+]1nc2c(I)cnn2c2cc(OCc3ccc(Cl)cc3)ccc21` came in with a Ki in test [1] of 11 nM. Also, the Activity in the test filed under Bos taurus was > 80%.
For `COc1ccccc1COC(=O)c1ccc2c(c1)n1ncc(Cl)c1n[n+]2[O-]` the same measures were 1 nM and > 80%.
On the same counts, the results for `[O-][n+]1nc2c(I)cnn2c2cc(Oc3ccc4ccccc4c3)ccc21` are 94 nM and > 80%.
On to `[O-][n+]1nc2ccnn2c2cc(-c3ccccc3)ccc21`, for which, in the test listed under Bos taurus, the Activity came out at 10%.
Take `[O-][n+]1nc2c(I)cnn2c2cc(OCc3cccs3)ccc21`: the Ki in test [1] was 1.2 nM. Moreover, the Activity in the test listed under Bos taurus is > 80%.
On the same counts, the results for `[O-][n+]1nc2c(I)cnn2c2cc(OC3CCCCC3)ccc21` are 188 nM and > 80%.
For `CCOC(=O)c1cnn2c1n[n+]([O-])c1ccc(OCc3ccccc3)cc12` the same measures were 2.1 nM and > 80%.
For `COc1ccccc1COC(=O)c1ccc2c(c1)n1ncc(C(F)(F)F)c1n[n+]2[O-]` the same measures were 5.8 nM and > 80%.
In test [1], `CCOc1ccc2c(c1)n1ncc(C(=O)OCc3cccs3)c1n[n+]2[O-]` showed a Ki of 0.85 nM. The Activity in the test filed under Bos taurus is > 80%.
On the same counts, the results for `[O-][n+]1nc2c(I)cnn2c2cc(-c3ccccc3)ccc21` are 966 nM and > 80%.
